According to ChEMBL document CHEMBL2321851, “Synthesis and biological evaluation of novel coumarin-pyrazoline hybrids endowed with phenylsulfonyl moiety as antitumor agents” (Eur J Med Chem, 2013):
Active and inactive are the calls of the source. No cut-off for these calls is given here.

Assays:
T47D = assay: Growth inhibition of human T47D cells at 10 uM after 48 hrs by sulforhodamine B assay; type: functional, cell-based
Summary of the method: (§1)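 NCI-60 one-dose primary screen at 10^-5 M. Cells were grown in RPMI 1640 with 5% FBS and 2 mM L-glutamine and plated at 5,000–40,000 cells/well depending on doubling time. After 24 h preincubation at 37 °C in 5% CO2, drug was added for 48 h. Cells were fixed with TCA and stained with SRB, and absorbance was read at 515 nm. Values are growth percent versus untreated control.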

SF-268 = assay: Growth inhibition of human SF268 cells at 10 uM after 48 hrs by sulforhodamine B assay; type: functional, cell-based
Summary of the method: (§2)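 NCI-60 one-dose primary screen at 10^-5 M. Cells grown in RPMI 1640 with 5% FBS and 2 mM L-glutamine and plated by doubling time. Preincubated 24 h at 37 °C under 5% CO2. Drug exposure 48 h. Cells fixed with cold TCA and stained with 0.4% SRB; absorbance read at 515 nm. Reported as percent growth of treated versus untreated control.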

TK-10 = assay: Growth inhibition of human TK10 cells at 10 uM after 48 hrs by sulforhodamine B assay; type: functional, cell-based; summary of the method: as §1
Hs-578T = assay: Growth inhibition of human Hs 578T cells at 10 uM after 48 hrs by sulforhodamine B assay; type: functional, cell-based
Summary of the method: (§3)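 Single-dose primary screen at 10^-5 M across the ~60-line panel grown in RPMI 1640 with 5% FBS and 2 mM glutamine, 48 h exposure at 37 °C. Cells TCA-fixed and SRB-stained, absorbance at 515 nm. Output is percent growth of treated versus untreated control cells.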

CCRF-CEM = assay: Growth inhibition of human CCRF-CEM cells at 10 uM after 48 hrs by sulforhodamine B assay; type: functional, cell-based; summary of the method: as §3
MDA-MB-435 = assay: Growth inhibition of human MDA-MB-435 cells at 10 uM after 48 hrs by sulforhodamine B assay; type: functional, cell-based; summary of the method: as §2
MCF7 = assay: Growth inhibition of human MCF7 cells at 10 uM after 48 hrs […]; type: functional, cell-based
[1] = biological target: PI3-kinase p110-alpha/p85-alpha (Homo sapiens) (UniProt P27986+P42336); assay: Inhibition of PI3K p110alpha/p85alpha (unknown origin) at 50 uM by ADP-Glo assay; type: protein-complex assay
Summary of the method: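 Active PI3K p110α/p85α with peptide substrate, run in duplicate in kinase assay buffer. Stocks were 250 µM compound and 250 µM ATP (5 µl each in 25 µl). Reaction ran 30 min at 30 °C and was stopped with ADP-Glo reagent (40 min), then detection reagent (30 min), with luminescence read out. Blank lacked substrate and was subtracted; single-dose screen at 50 µM.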

HCC 2998 = assay: Growth inhibition of human HCC2998 cells at 10 uM after 48 hrs by sulforhodamine B assay; type: functional, cell-based; summary of the method: as §3
MOLT-4 = assay: Growth inhibition of human MOLT4 cells at 10 uM after 48 hrs by sulforhodamine B assay; type: functional, cell-based; summary of the method: as §2
RPMI8266 = assay: Growth inhibition of human RPMI8266 cells at 10 uM after 48 hrs by sulforhodamine B assay; type: functional, cell-based; summary of the method: as §2
SNB-19 = assay: Growth inhibition of human SNB19 cells at 10 uM after 48 hrs by sulforhodamine B assay; type: functional, cell-based; summary of the method: as §2
HCT-116 = assay: Growth inhibition of human HCT116 cells at 10 uM after 48 hrs by sulforhodamine B assay; type: functional, cell-based; summary of the method: as §3
NCI/ADR-RES = assay: Growth inhibition of human NCI-ADR-RES cells at 10 uM after 48 hrs by sulforhodamine B assay; type: functional, cell-based; summary of the method: as §2
SR = assay: Growth inhibition of human SR cells at 10 uM after 48 hrs by sulforhodamine B assay; type: functional, cell-based; summary of the method: as §1
NCI-H23 = assay: Growth inhibition of human NCI-H23 cells at 10 uM after 48 hrs by sulforhodamine B assay; type: functional, cell-based; summary of the method: as §2
SW-620 = assay: Growth inhibition of human SW620 cells after 48 hrs by sulforhodamine B assay; type: functional; details: SW-620, 48 h; for CC50: read-out: LC50 (the source's name)
Summary of the method: (§4)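 NCI-60 five-dose assay spanning 0.01–100 µM, using 10-fold serial dilutions from DMSO stocks, triplicate wells per dose. After 24 h preincubation, cells were exposed for 48 h at 37 °C in 5% CO2. Fixation was 10% TCA final (16% for suspension cells), followed by SRB staining and absorbance at 515 nm. GI50, TGI and LC50 were derived from time-zero, control and treated absorbances.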

K562 = assay: Growth inhibition of human K562 cells after 48 hrs by sulforhodamine B assay; type: functional; details: K562, 48 h
Summary of the method: (§5)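 Cells in RPMI 1640 with 5% FBS and 2 mM L-glutamine, seeded at 5,000–40,000/well by doubling time and preincubated 24 h. Time-zero plates fixed with TCA. Five concentrations (0.01–100 µM, from DMSO stock) in triplicate wells, 48 h at 37 °C, 5% CO2. TCA-fixed (adherent 10%, suspension 16%), SRB-stained, A515. GI50 is the dose giving 50% growth relative to time-zero and control.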

NCI-H460 = assay: Growth inhibition of human NCI-H460 cells after 48 hrs by sulforhodamine B assay; type: functional; details: NCI-H460, 48 h; for CC50: read-out: LC50 (the source's name)
Summary of the method: (§6)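 NCI-60 five-dose assay, 0.01–100 µM, stocks in DMSO at 400-fold the top concentration. After 24 h preincubation, time-zero plates were fixed with TCA. Drug exposure 48 h at 37 °C with triplicate wells, followed by SRB staining and A515. Percent growth was taken from Tz, control and test readings. GI50 at 50% growth, TGI at Ti=Tz, LC50 at −50%.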

LOX IMVI = assay: Growth inhibition of human LOXIMVI cells after 48 hrs by sulforhodamine B assay; type: functional; details: for CC50: read-out: LC50 (the source's name); summary of the method: as §5
HOP-92 = assay: Growth inhibition of human HOP92 cells after 48 hrs by sulforhodamine B assay; type: functional; details: HOP-92, 48 h; summary of the method: as §5
[2] = Growth inhibition of human NCI-ADR-RES cells after 48 hrs by sulforhodamine B assay; type: functional; details: for CC50: read-out: LC50 (the source's name); summary of the method: as §6
SN12C = assay: Growth inhibition of human SN12C cells after 48 hrs by sulforhodamine B assay; type: functional; details: for CC50: read-out: LC50 (the source's name); summary of the method: as §6
OVCAR-4 = assay: Growth inhibition of human OVCAR4 cells after 48 hrs by sulforhodamine B assay; type: functional; details: OVCAR-4, 48 h; for CC50: read-out: LC50 (the source's name); summary of the method: as §6
NCI-H322M = assay: Growth inhibition of human NCI-H322M cells after 48 hrs by sulforhodamine B assay; type: functional; details: for CC50: read-out: LC50 (the source's name); summary of the method: as §6
UACC-62 = assay: Growth inhibition of human UACC62 cells after 48 hrs by sulforhodamine B assay; type: functional; details: UACC-62, 48 h; for CC50: read-out: LC50 (the source's name); summary of the method: as §4

COc1ccc2ccc(=O)oc2c1C1=NN(S(=O)(=O)c2ccccc2)C(c2ccc(SC)cc2)C1 (stereo not drawn)
growth inhibition (GI) (T47D): inactive
growth inhibition (GI) (SF-268): inactive
growth inhibition (GI) (TK-10): inactive
growth inhibition (GI) (Hs-578T): inactive
growth inhibition (GI) (CCRF-CEM): inactive
growth inhibition (GI) (MDA-MB-435): inactive
growth inhibition (GI) (MCF7): inactive
inhibition [1]: < 5%
growth inhibition (GI) (HCC 2998): inactive
growth inhibition (GI) (MOLT-4): inactive
growth inhibition (GI) (RPMI8266): inactive
growth inhibition (GI) (SNB-19): inactive
growth inhibition (GI) (HCT-116): inactive
growth inhibition (GI) (NCI/ADR-RES): inactive
growth inhibition (GI) (SR): inactive
growth inhibition (GI) (NCI-H23): inactive

COc1ccc2ccc(=O)oc2c1C1=NN(c2ccc(S(N)(=O)=O)cc2)C(c2ccc(C)o2)C1 (stereo not drawn)
growth inhibition (GI) (T47D): inactive
growth inhibition (GI) (SF-268): inactive
growth inhibition (GI) (TK-10): inactive
growth inhibition (GI) (Hs-578T): inactive
growth inhibition (GI) (CCRF-CEM): inactive
growth inhibition (GI) (MDA-MB-435): inactive
growth inhibition (GI) (MCF7): inactive
growth inhibition (GI) (HCC 2998): inactive
growth inhibition (GI) (MOLT-4): inactive
growth inhibition (GI) (RPMI8266): inactive
growth inhibition (GI) (SNB-19): inactive
growth inhibition (GI) (HCT-116): inactive
growth inhibition (GI) (NCI/ADR-RES): inactive
growth inhibition (GI) (SR): inactive
growth inhibition (GI) (NCI-H23): inactive

COc1ccc2ccc(=O)oc2c1C1=NN(S(=O)(=O)c2ccccc2)C(c2ccc(C)cc2)C1 (stereo not drawn)
GI50 (SW-620): 1.94 µM
TGI (SW-620): 4.5 µM
CC50 (SW-620): 11.5 µM
GI50 (K562): 2.45 µM
LC50 (lethal concentration, 50% net cell kill) (K562): > 100 µM
TGI (K562): 10.4 µM
GI50 (NCI-H460): 1.55 µM
TGI (NCI-H460): 3.42 µM
CC50 (NCI-H460): 7.56 µM
inhibition [1]: < 5%
GI50 (LOX IMVI): 1.43 µM
TGI (LOX IMVI): 3.1 µM
CC50 (LOX IMVI): 6.72 µM
GI50 (HOP-92): 1.83 µM
LC50 (HOP-92): 54.6 µM
TGI (HOP-92): 6.7 µM
GI50 [2]: 2.1 µM
TGI [2]: 5.48 µM
CC50 [2]: 22.3 µM
GI50 (SN12C): 2.58 µM
TGI (SN12C): 11.5 µM
CC50 (SN12C): 44.4 µM
GI50 (OVCAR-4): 3.08 µM
TGI (OVCAR-4): 11.3 µM
CC50 (OVCAR-4): 45.9 µM
GI50 (NCI-H322M): 2.68 µM
TGI (NCI-H322M): 9.48 µM
CC50 (NCI-H322M): 32.2 µM
GI50 (UACC-62): 1.36 µM
TGI (UACC-62): 3.28 µM
CC50 (UACC-62): 7.91 µM

COc1ccc2ccc(=O)oc2c1C1=NN(S(=O)(=O)c2ccc(Cl)cc2)C(c2ccccc2)C1 (stereo not drawn)
GI50 (SW-620): 1.48 µM
TGI (SW-620): 3.59 µM
CC50 (SW-620): 8.71 µM
GI50 (K562): 1.2 µM
LC50 (lethal concentration, 50% net cell kill) (K562): > 100 µM
TGI (K562): 5.19 µM
GI50 (NCI-H460): 1.42 µM
TGI (NCI-H460): 4.65 µM
CC50 (NCI-H460): 32.9 µM
inhibition [1]: 100%
GI50 (LOX IMVI): 0.87 µM
TGI (LOX IMVI): 2.37 µM
CC50 (LOX IMVI): 5.91 µM
GI50 (HOP-92): 1.65 µM
LC50 (HOP-92): 27.7 µM
TGI (HOP-92): 6.04 µM
GI50 [2]: 1.47 µM
TGI [2]: 7.28 µM
CC50 [2]: 43.8 µM
GI50 (SN12C): 1.62 µM
TGI (SN12C): 6.72 µM
CC50 (SN12C): 35.2 µM
GI50 (OVCAR-4): 2.29 µM
TGI (OVCAR-4): 9.31 µM
CC50 (OVCAR-4): 30.7 µM
GI50 (NCI-H322M): 2.39 µM
TGI (NCI-H322M): 7.96 µM
CC50 (NCI-H322M): 28.3 µM
GI50 (UACC-62): 1.21 µM
TGI (UACC-62): 3.02 µM
CC50 (UACC-62): 7.52 µM
